From ChEMBL document CHEMBL3259628, “Discovery of novel 2-((pyridin-3-yloxy)methyl)piperazines as α7 nicotinic acetylcholine receptor modulators for the treatment of inflammatory disorders” (J Med Chem, 2014)
Activity calls are given as the source filed them. The calls are words filed in the database; no cut-off is given here.

How the values were obtained:
[1] = target: Neuronal acetylcholine receptor subunit alpha-7 (Rattus norvegicus, UniProt Q05941); test: Inhibition of biotinylated alpha-bungarotoxin binding to alpha7 nAChR in rat PC12 cells by FACS analysis; format: cell-based, PC-12
Neuronal acetylcholine receptor subunit alpha-7 (Rattus norvegicus, UniProt Q05941), sequence (Q05941 whole entry): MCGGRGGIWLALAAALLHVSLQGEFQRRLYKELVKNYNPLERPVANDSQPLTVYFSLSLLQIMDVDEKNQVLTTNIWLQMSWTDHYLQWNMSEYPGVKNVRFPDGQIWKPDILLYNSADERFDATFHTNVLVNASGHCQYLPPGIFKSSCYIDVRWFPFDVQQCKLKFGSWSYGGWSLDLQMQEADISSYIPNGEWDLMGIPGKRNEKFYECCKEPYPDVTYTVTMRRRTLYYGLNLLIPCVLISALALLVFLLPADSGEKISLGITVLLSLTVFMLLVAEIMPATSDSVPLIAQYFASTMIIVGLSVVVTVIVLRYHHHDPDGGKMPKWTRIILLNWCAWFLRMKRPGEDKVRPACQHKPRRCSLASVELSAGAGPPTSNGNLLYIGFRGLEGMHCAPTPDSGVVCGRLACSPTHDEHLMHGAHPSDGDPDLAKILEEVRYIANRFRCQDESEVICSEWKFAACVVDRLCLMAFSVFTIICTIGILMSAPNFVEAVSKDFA
How it was run: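 Rat PC12 cells in binding buffer (PBS, 1.0% FBS, 0.02% sodium azide), 0.1% DMSO; biotinylated α-bungarotoxin 10 nM final, 1 h at room temperature; nonspecific binding defined with 1.5 μM unlabeled toxin. After washing, phycoerythrin-streptavidin 1.0 μg/mL final, 15 min in the dark; read by FACS. Screened at 10 and 1 μM, then eight-point 3-fold dilution IC50; mean of two or more experiments.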

[2] = target: T1, Neuronal acetylcholine receptor subunit alpha-7 (Homo sapiens, UniProt P36544); test: Agonist activity at human alpha7 nAChR expressed in Xenopus oocytes by voltage clamp method; format: cell-based
T1 sequence (P36544 whole entry): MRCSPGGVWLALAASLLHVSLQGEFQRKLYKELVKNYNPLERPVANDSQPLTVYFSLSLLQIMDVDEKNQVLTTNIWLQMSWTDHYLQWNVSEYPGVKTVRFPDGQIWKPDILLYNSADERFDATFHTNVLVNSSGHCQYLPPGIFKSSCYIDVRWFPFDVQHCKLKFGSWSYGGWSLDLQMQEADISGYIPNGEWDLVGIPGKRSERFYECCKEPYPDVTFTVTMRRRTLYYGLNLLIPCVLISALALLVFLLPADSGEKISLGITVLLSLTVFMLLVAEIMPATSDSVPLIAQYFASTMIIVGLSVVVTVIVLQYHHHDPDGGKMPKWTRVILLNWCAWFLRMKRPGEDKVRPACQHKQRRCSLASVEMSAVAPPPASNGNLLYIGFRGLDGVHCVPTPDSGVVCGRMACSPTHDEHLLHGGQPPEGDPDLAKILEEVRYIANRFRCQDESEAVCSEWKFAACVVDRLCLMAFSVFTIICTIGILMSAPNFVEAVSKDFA

[3] = target: T2, Neuronal acetylcholine receptor; alpha4/beta2 (Homo sapiens, UniProt P17787+P43681); test: Agonist activity at human alpha4beta2 nAChR expressed in Xenopus oocytes by voltage clamp method; format: cell-based
T2 sequence (P17787 whole entry): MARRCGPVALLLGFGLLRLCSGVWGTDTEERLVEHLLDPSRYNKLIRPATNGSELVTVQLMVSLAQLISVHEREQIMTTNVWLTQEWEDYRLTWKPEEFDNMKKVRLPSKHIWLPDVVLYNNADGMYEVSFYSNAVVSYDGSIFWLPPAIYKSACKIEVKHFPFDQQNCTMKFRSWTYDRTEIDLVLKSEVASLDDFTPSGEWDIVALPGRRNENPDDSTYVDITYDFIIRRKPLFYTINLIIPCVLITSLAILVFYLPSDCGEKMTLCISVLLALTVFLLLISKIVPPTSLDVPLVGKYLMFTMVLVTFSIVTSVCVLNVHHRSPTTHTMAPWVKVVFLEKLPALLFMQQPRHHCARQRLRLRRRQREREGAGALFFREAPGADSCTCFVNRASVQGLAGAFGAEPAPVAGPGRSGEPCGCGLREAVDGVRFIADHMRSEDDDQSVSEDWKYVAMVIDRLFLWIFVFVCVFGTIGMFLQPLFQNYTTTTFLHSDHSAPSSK
T2 sequence (P43681 whole entry): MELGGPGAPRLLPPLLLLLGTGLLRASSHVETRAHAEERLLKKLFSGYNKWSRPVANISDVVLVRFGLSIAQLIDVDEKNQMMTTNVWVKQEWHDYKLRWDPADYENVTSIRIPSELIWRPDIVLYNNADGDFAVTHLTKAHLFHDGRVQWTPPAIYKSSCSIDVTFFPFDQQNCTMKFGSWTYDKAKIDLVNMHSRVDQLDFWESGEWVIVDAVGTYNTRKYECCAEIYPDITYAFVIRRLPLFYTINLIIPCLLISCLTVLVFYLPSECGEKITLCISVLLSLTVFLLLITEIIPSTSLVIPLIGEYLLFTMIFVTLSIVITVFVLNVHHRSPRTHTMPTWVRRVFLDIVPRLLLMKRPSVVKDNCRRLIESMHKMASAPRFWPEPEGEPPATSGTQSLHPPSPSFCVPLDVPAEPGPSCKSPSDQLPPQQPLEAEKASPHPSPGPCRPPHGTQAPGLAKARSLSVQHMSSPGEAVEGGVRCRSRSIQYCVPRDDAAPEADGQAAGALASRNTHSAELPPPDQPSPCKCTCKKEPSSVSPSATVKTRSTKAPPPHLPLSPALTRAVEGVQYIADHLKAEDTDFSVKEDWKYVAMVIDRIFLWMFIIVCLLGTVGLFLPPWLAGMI

[4] = target: Acetylcholine receptor; alpha1/beta1/delta/gamma (Homo sapiens) (UniProt P02708+P07510+P11230+Q07001); test: Inhibition of alpha1beta1gammadelta nAChR (unknown origin) at 10 uM; format: protein-complex assay
How it was run: (§1)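 Receptor, ion channel and transporter binding panel run at Cerep in duplicate. Percent inhibition measured at 10 μM compound.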

[5] = target: T3, 5-hydroxytryptamine receptor 3A (Homo sapiens) (UniProt P46098); test: Inhibition of 5-HT3 receptor (unknown origin) at 10 uM; how it was run: as §1
T3 sequence (whole entry): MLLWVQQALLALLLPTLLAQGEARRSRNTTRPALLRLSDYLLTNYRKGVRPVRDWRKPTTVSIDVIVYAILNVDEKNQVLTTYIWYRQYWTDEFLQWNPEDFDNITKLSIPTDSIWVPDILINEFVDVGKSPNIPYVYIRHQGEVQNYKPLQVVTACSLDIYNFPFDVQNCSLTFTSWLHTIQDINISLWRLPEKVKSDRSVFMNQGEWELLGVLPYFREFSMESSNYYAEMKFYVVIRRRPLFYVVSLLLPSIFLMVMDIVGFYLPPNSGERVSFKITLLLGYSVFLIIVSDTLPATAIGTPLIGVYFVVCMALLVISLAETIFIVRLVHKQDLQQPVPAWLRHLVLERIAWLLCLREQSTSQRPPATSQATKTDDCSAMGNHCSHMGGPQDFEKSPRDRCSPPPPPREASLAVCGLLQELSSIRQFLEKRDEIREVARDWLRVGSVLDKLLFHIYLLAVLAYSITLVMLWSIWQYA

CYP1A2 = target: T4, CYP1A2 (Homo sapiens, UniProt P05177); test: Inhibition of CYP1A2 (unknown origin) at 10 uM; format: ADME
T4 sequence (P05177 whole entry): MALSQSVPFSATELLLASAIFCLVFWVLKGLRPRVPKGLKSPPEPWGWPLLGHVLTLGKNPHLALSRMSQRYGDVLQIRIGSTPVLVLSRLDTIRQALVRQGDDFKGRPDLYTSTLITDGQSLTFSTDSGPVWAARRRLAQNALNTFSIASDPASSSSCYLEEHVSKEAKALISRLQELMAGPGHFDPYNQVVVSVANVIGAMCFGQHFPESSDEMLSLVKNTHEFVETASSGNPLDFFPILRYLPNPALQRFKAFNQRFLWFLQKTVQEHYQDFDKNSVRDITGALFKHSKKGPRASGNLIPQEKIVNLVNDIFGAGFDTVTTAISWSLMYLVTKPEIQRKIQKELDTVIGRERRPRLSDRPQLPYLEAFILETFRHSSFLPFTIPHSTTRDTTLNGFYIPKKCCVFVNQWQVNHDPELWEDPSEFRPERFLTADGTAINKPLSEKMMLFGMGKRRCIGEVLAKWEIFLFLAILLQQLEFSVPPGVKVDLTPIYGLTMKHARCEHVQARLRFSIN
How it was run: (§2)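 Each of five Cyp isoforms assayed with single probe substrates rather than a substrate cocktail. Run in duplicate at Cerep. IC50 lines come from a 5-concentration titration curve.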

CYP2C9 = CYP2C9 (Homo sapiens, UniProt P11712); test: Inhibition of CYP2C9 (unknown origin) at 10 uM; format: ADME; how it was run: as §2
CYP2C9, sequence (P11712 whole entry): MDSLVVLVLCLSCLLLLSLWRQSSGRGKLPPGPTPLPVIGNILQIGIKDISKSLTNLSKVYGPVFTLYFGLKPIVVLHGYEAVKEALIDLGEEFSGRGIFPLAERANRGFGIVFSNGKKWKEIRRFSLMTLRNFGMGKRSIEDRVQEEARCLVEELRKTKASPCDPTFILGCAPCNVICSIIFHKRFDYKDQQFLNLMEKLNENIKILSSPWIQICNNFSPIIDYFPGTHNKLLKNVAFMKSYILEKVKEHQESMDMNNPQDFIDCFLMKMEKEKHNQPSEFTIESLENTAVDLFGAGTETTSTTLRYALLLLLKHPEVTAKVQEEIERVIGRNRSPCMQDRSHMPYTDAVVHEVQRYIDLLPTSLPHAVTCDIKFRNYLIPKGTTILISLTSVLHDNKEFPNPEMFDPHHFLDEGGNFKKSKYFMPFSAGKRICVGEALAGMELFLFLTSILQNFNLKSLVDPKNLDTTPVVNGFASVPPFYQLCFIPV

CYP2C19 = CYP2C19 (Homo sapiens, UniProt P33261); test: Inhibition of CYP2C19 (unknown origin) at 10 uM; format: ADME; how it was run: as §2
CYP2C19, sequence (P33261 whole entry): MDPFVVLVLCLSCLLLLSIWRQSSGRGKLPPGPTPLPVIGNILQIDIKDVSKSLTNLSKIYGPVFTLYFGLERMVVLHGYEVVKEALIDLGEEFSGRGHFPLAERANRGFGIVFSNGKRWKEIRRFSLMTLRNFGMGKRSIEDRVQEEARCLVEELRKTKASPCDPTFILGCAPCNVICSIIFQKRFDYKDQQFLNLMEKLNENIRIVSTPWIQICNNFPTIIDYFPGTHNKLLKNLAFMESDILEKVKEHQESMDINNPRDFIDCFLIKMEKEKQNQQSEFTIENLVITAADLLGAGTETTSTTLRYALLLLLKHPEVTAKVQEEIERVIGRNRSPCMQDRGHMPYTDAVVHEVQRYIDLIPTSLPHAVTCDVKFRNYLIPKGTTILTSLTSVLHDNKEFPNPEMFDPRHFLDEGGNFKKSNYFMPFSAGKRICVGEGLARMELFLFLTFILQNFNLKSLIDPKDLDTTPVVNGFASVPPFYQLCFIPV

CYP2D6 = CYP2D6 (Homo sapiens, UniProt P10635); test: Inhibition of CYP2D6 (unknown origin) at 10 uM; format: ADME; how it was run: as §2
CYP2D6, sequence (P10635 whole entry): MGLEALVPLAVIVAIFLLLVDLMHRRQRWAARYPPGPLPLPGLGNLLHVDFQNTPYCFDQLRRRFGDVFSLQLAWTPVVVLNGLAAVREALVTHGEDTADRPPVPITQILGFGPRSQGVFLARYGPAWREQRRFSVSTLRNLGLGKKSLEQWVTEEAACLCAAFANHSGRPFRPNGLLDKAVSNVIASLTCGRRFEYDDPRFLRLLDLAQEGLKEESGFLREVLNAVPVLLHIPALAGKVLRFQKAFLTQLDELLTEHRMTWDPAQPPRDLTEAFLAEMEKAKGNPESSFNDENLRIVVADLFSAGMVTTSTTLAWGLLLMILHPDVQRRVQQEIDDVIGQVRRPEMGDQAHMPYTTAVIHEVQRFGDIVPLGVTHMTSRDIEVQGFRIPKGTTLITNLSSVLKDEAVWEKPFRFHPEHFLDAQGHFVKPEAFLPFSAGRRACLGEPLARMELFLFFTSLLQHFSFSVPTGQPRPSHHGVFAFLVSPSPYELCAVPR

CYP3A4 = CYP3A4 (Homo sapiens, UniProt P08684); test: Inhibition of CYP3A4 (unknown origin) at 10 uM; format: ADME; how it was run: as §2
CYP3A4, sequence (P08684 whole entry): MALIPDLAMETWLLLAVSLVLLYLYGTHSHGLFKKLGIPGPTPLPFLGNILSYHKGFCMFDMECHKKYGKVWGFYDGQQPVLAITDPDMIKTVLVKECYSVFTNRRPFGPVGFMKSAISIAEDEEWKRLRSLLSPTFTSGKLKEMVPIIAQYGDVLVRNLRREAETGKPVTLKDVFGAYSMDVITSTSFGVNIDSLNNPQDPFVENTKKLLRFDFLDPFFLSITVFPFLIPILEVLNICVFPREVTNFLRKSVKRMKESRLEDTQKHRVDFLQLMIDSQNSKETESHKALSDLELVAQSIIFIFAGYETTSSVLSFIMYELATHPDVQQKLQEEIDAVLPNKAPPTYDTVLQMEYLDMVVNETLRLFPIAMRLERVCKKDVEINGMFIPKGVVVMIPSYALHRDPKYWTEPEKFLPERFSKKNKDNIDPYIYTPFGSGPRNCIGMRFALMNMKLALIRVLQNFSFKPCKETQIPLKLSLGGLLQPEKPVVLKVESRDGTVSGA

[6] = target: Adenosine receptor A2a (Homo sapiens) (UniProt P29274); test: Inhibition of adenosine A2a receptor (unknown origin) at 10 uM; how it was run: as §1
Adenosine receptor A2a (Homo sapiens), sequence (P29274 whole entry): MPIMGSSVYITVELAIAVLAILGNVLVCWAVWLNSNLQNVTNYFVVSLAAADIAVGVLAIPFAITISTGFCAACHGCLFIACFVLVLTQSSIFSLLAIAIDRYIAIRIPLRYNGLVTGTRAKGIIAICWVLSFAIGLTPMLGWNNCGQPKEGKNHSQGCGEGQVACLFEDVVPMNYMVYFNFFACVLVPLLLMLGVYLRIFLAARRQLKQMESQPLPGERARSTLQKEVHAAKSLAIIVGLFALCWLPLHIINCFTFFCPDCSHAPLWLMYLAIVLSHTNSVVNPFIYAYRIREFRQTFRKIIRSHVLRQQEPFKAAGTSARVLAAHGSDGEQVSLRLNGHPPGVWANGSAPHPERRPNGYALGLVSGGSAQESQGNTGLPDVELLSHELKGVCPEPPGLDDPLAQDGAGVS

[7] = Half life in mouse at 1 mg/kg, iv; format: ADME, organism-based; parameters: dose 1 mg/kg, route intravenous; settings: in vivo
[8] = Clearance in mouse at 1 mg/kg, iv; format: ADME, organism-based; parameters: dose 1 mg/kg, route intravenous; settings: in vivo
[9] = Oral bioavailability in mouse at 5 mg/kg; format: ADME, organism-based; settings: in vivo
[10] = Half life in mouse at 5 mg/kg, po; format: ADME, organism-based; parameters: dose 5 mg/kg, route oral; settings: in vivo
[11] = Cmax in mouse at 5 mg/kg, po; format: ADME, organism-based; parameters: dose 5 mg/kg, route oral; settings: in vivo
Mus musculus [12] = test: (§3) Antiinflammatory activity against ovalbumin-induced allergic lung inflammation BALB/c mouse model assessed as reduction in total blood cells in brochoalveolar lavage fluid at 5 mg/kg, po qd administered on day 29 to 31 post ovalbumin challenge measured 8 hrs post last challenge relative to vehicle-treated control; format: functional
How it was run: (§4)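 Balb/c mice sensitized with ovalbumin by IP injection on days 1 and 14, then challenged intranasally with 100 μg ovalbumin on days 29, 30 and 31. Compound in saline given orally starting 30 min before each challenge; groups of six mice. Sham groups were saline-sensitized and allergen-challenged. BAL taken 8 h after the last challenge, with differential cell counts on slides.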

Mus musculus [13] = test: as §3, with “1” for “5”; format: functional; how it was run: as §4
Mus musculus [14] = test: as §3, with “neutrophils” for “total blood cells”; format: functional; settings: Bronchoalveolar lavage; how it was run: as §4
Mus musculus [15] = test: as §3, with “neutrophils” for “total blood cells”, “1” for “5”; format: functional; settings: Bronchoalveolar lavage; how it was run: as §4
Mus musculus [16] = test: as §3, with “eosinophils” for “total blood cells”, “1” for “5”; format: functional; how it was run: as §4
Mus musculus [17] = test: as §3, with “eosinophils” for “total blood cells”; format: functional, organism-based; parameters: dose 5 mg/kg; how it was run: as §4
[18] = target: T1, Neuronal acetylcholine receptor subunit alpha-7; settings: 300 uM
[19] = target: T2, Neuronal acetylcholine receptor; alpha4/beta2; test: Inhibition of human alpha4beta2 nAChR by binding assay
[20] = target: T2, Neuronal acetylcholine receptor; alpha4/beta2; test: Agonist activity at alpha4beta2 nAChR (unknown origin)
hERG (KCNH2) = hERG (KCNH2) (Homo sapiens, UniProt Q12809); test: Inhibition of human ERG at 1 uM by whole-cell voltage clamp assay
Mus musculus [21] = test: as §3, with “10” for “5”, “bid” for “qd”; format: functional, organism-based; parameters: dose 10 mg/kg; how it was run: as §4
Mus musculus [22] = test: as §3, with “neutrophils” for “total blood cells”, “10” for “5”, “bid” for “qd”; format: functional, organism-based; parameters: dose 10 mg/kg; settings: Bronchoalveolar lavage; how it was run: as §4
Mus musculus [23] = test: as §3, with “eosinophils” for “total blood cells”, “10” for “5”, “bid” for “qd”; format: functional, organism-based; parameters: dose 10 mg/kg; how it was run: as §4
[24] = target: T2, Neuronal acetylcholine receptor; alpha4/beta2; test: Inhibition of human alpha4beta2 nAChR at 10 uM by binding assay

Q: Which IC50 [1] does the source give for `Cl.c1cncc(OC[C@H]2CNCCN2c2nc3ncccc3o2)c1` here?
A: Its IC50 is 5.5 nM.

Q: And the EC50 [2]?
A: The EC50 was 200 nM.

Q: What about the Activity [3] of the same compound?
A: The Activity was “inactive”.

Q: And the inhibition [4]?
A: The inhibition was 1%.

Q: What about the inhibition [5] of the same compound?
A: The inhibition was 43%.

Q: What about the inhibition at 10 µM (CYP1A2) of the same compound?
A: Its inhibition at 10 µM is 25%.

Q: What about the inhibition at 10 µM (CYP2C9) of the same compound?
A: Its inhibition at 10 µM is 22%.

Q: And the inhibition at 10 µM (CYP2C19)?
A: Its inhibition at 10 µM is 9%.

Q: What about the inhibition at 10 µM (CYP2D6) of the same compound?
A: Its inhibition at 10 µM is 1%.

Q: And the inhibition at 10 µM (CYP3A4)?
A: Its inhibition at 10 µM is 5%.

Q: And the inhibition [6]?
A: Its inhibition is 50%.

Q: What about the half-life [7] of the same compound?
A: Its half-life is 19 min.

Q: And the clearance [8]?
A: Its clearance is 72 mL/min/kg.

Q: And the bioavailability [9]?
A: Its bioavailability is 50%.

Q: And the half-life [10]?
A: Its half-life is 98 min.

Q: And the Cmax [11]?
A: Its Cmax is 2530 nM.

Q: And the inhibition in vivo at 5 mg/kg (Mus musculus [12])?
A: The inhibition in vivo at 5 mg/kg was 60%.

Q: What about the inhibition in vivo at 1 mg/kg (Mus musculus [13]) of the same compound?
A: The inhibition in vivo at 1 mg/kg was 60%.

Q: What about the inhibition in vivo at 5 mg/kg (Mus musculus [14]) of the same compound?
A: Its inhibition in vivo at 5 mg/kg is 78%.

Q: What about the inhibition in vivo at 1 mg/kg (Mus musculus [15]) of the same compound?
A: The inhibition in vivo at 1 mg/kg was 90%.

Q: And the inhibition in vivo at 1 mg/kg (Mus musculus [16])?
A: Its inhibition in vivo at 1 mg/kg is 64%.

Q: What about the inhibition (Mus musculus [17]) of the same compound?
A: The inhibition was “inactive”.

Q: What about the Emax [18] of the same compound?
A: Its Emax is 85%.

Q: And the IC50 [19]?
A: Its IC50 is 58 nM.

Q: Which Ki [20] does the source give for `c1cncc(OC[C@@H]2CCN2)c1` here?
A: Its Ki is 0.052 nM.

Q: What does the source list for `COc1ccc(NC(=O)N2CCNCC2COc2cccnc2)cc1` (racemic)?
A: IC50 [1]: 60 nM; inhibition [4]: -8%; inhibition [5]: 23%; inhibition at 1 µM (hERG (KCNH2)): 15%; inhibition at 10 µM (CYP1A2): 11%; inhibition at 10 µM (CYP2C9): 14%; inhibition at 10 µM (CYP2C19): 17%; inhibition at 10 µM (CYP2D6): 0%; inhibition at 10 µM (CYP3A4): 7%; inhibition (Mus musculus [21]): Active; inhibition (Mus musculus [22]): Active; inhibition (Mus musculus [23]): Active; inhibition [24]: 33%
